Data from ChEMBL document CHEMBL2146441, “2,6-Disubstituted imidazo[2,1-b][1,3,4]thiadiazoles: search for anticancer agents” (2012).

Tests used:
Assay type in all cases: functional
[1] = tested on: NCI-H460; assay: Cytotoxicity against human NCI-H460 cells assessed as cell growth at 10^-6 M after 48 hrs by SRB assay; conditions: NCI-H460, 48 h, read-out: Activity
[2] = tested on: M14; assay: Cytotoxicity against human M14 cells assessed as cell growth at 10^-4 M after 48 hrs by SRB assay; conditions: M14, 48 h, read-out: Activity
[3] = Growth inhibition of human […] cells after 48 hrs by SRB assay
[4] = tested on: U-251; assay: Cytotoxicity against human U251 cells assessed as cell growth at 10^-8 M after 48 hrs by SRB assay; conditions: U-251, 48 h, read-out: Activity
[5] = tested on: M14; assay: Cytotoxicity against human M14 cells assessed as cell growth at 10^-8 M after 48 hrs by SRB assay; conditions: M14, 48 h, read-out: Activity
[6] = tested on: UACC-257; assay: Cytotoxicity against human UACC257 cells assessed as cell growth at 10^-7 M after 48 hrs by SRB assay; conditions: UACC-257, 48 h, read-out: Activity
[7] = tested on: OVCAR-5; assay: Cytotoxicity against human OVCAR5 cells assessed as cell growth at 10^-5 M after 48 hrs by SRB assay; conditions: OVCAR-5, 48 h, read-out: Activity
[8] = tested on: SF-295; assay: Cytotoxicity against human SF295 cells assessed as cell growth at 10^-6 M after 48 hrs by SRB assay; conditions: SF-295, 48 h, read-out: Activity
[9] = tested on: HT-29; assay: Cytotoxicity against human HT-29 cells assessed as cell growth at 10^-7 M after 48 hrs by SRB assay; conditions: HT-29, 48 h, read-out: Activity
How it was run: (§1)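 NCI-60 five-dose screen. Cells were grown in RPMI 1640 with 5% FBS and seeded at 5000–40,000 cells/well according to doubling time. They were pre-incubated 24 h at 37 °C in 5% CO₂, and time-zero (Tz) plates were TCA-fixed at drug addition. Five 10-fold dilutions of DMSO stock were applied for 48 h. Read-out was SRB staining, 515 nm absorbance, with percent growth calculated versus Tz and untreated control.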

[10] = tested on: A498; assay: Cytotoxicity against human A498 cells assessed as cell growth at 10^-5 M after 48 hrs by SRB assay; conditions: A498, 48 h, read-out: Activity
How it was run: (§2)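 NCI-60 screen: lines kept in RPMI 1640 with 5% FBS, seeded at 5000–40,000 cells/well by doubling time, preincubated 24 h at 37 °C in 5% CO2. Time-zero plates TCA-fixed at drug addition. DMSO stocks diluted in medium, 48 h exposure. Fixation in cold TCA (final 10% adherent, 16% suspension), 0.4% SRB stain, solubilised in 10 mM Tris base, A515. Percent growth computed against control and time-zero.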

[11] = Cytotoxicity against human […] cells assessed as cell growth at 10^-8 M after 48 hrs by SRB assay; conditions: 48 h, read-out: Activity
[12] = tested on: RXF 393; assay: Cytotoxicity against human RXF393 cells assessed as cell growth at 10^-6 M after 48 hrs by SRB assay; conditions: RXF 393, 48 h, read-out: Activity
[13] = tested on: MCF7; assay: Cytotoxicity against human MCF7 cells assessed as cell growth at 10^-7 M after 48 hrs by SRB assay; conditions: MCF7, 48 h, read-out: Activity
[14] = tested on: NCI-H226; assay: Cytotoxicity against human NCI-H226 cells assessed as cell growth at 10^-7 M after 48 hrs by SRB assay; conditions: NCI-H226, 48 h, read-out: Activity
[15] = tested on: 786-0; assay: Cytotoxicity against human 786-0 cells assessed as cell growth at 10^-4 M after 48 hrs by SRB assay; conditions: 786-0, 48 h, read-out: Activity; how it was run: as §2
[16] = tested on: IGROV-1; assay: Cytotoxicity against human IGROV1 cells assessed as cell growth at 10^-4 M after 48 hrs by SRB assay; conditions: IGROV-1, 48 h, read-out: Activity; how it was run: as §1
[17] = tested on: OVCAR-3; assay: Cytotoxicity against human OVCAR3 cells assessed as cell growth at 10^-5 M after 48 hrs by SRB assay; conditions: OVCAR-3, 48 h, read-out: Activity
[18] = tested on: SK-OV-3; assay: Cytotoxicity against human SKOV3 cells assessed as cell growth at 10^-5 M after 48 hrs by SRB assay; conditions: SK-OV-3, 48 h, read-out: Activity
[19] = tested on: NCI-H226; assay: Growth inhibition of human NCI-H226 cells after 48 hrs by SRB assay; conditions: NCI-H226, 48 h; for CC50: read-out: LC50 (the source's name)
How it was run: (§3)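 Adherent NCI-60 lines grown in RPMI 1640 with 5% FBS, seeded at 5000–40,000 cells/well, and preincubated 24 h at 37 °C, 5% CO2. Compound, stocked in DMSO, given either once at 10^-5 M or at five 10-fold dilutions for 48 h. Cells fixed with cold TCA (final 10%), stained with 0.4% SRB, and read at 515 nm. GI50 taken as 50% reduction in net protein increase versus time-zero and control plates.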

[20] = tested on: UACC-62; assay: Cytotoxicity against human UACC62 cells assessed as cell growth at 10^-4 M after 48 hrs by SRB assay; conditions: UACC-62, 48 h, read-out: Activity
[21] = tested on: Malme-3M; assay: Cytotoxicity against human MALME-3M cells assessed as cell growth at 10^-7 M after 48 hrs by SRB assay; conditions: read-out: Activity
[22] = tested on: LOX IMVI; assay: Cytotoxicity against human LOXIMVI cells assessed as cell growth at 10^-5 M after 48 hrs by SRB assay; conditions: read-out: Activity
[23] = tested on: HT-29; assay: Cytotoxicity against human HT-29 cells assessed as cell growth at 10^-8 M after 48 hrs by SRB assay; conditions: HT-29, 48 h, read-out: Activity; how it was run: as §1
[24] = tested on: MDA-MB-435; assay: Cytotoxicity against human MDA-MB-435 cells assessed as cell growth at 10^-8 M after 48 hrs by SRB assay; conditions: MDA-MB-435, 48 h, read-out: Activity
[25] = Cytotoxicity against human Hs 578T cells assessed as cell growth at 10^-7 M after 48 hrs by SRB assay; conditions: read-out: Activity; how it was run: as §1
[26] = tested on: CAKI-1; assay: Cytotoxicity against human Caki1 cells assessed as cell growth at 10^-8 M after 48 hrs by SRB assay; conditions: CAKI-1, 48 h, read-out: Activity; how it was run: as §2
[27] = tested on: EKVX; assay: Cytotoxicity against human EKVX cells assessed as cell growth at 10^-6 M after 48 hrs by SRB assay; conditions: read-out: Activity; how it was run: as §2
[28] = tested on: IGROV-1; assay: Cytotoxicity against human IGROV1 cells assessed as cell growth at 10^-7 M after 48 hrs by SRB assay; conditions: IGROV-1, 48 h, read-out: Activity
[29] = tested on: 786-0; assay: Cytotoxicity against human 786-0 cells assessed as cell growth at 10^-8 M after 48 hrs by SRB assay; conditions: 786-0, 48 h, read-out: Activity; how it was run: as §2
[30] = tested on: MCF7; assay: Growth inhibition of human MCF7 cells after 48 hrs by SRB assay; conditions: MCF7, 48 h; how it was run: as §3
[31] = Cytotoxicity against human […] cells assessed as cell growth at 10^-6 M after 48 hrs by SRB assay; conditions: 48 h, read-out: Activity
[32] = tested on: NCI-H226; assay: Cytotoxicity against human NCI-H226 cells assessed as cell growth at 10^-4 M after 48 hrs by SRB assay; conditions: NCI-H226, 48 h, read-out: Activity

COc1ccc(-c2nn3cc(-c4ccc(O)cc4O)nc3s2)cc1
growth at 1 µM [1]: 75%
growth at 100 µM [2]: -49%
GI50 [3]: 1.92 µM
growth at 0.01 µM [4]: 97%
growth at 0.01 µM [5]: 96%
growth at 0.1 µM [6]: 92%
growth at 10 µM [7]: 20%
growth at 1 µM [8]: 74%
growth at 0.1 µM [9]: 94%
growth at 10 µM [10]: -50%
growth at 0.01 µM [11]: 100%
growth at 1 µM [12]: 55%
growth at 0.1 µM [13]: 89%
growth at 0.1 µM [14]: 88%
growth at 100 µM [15]: -33%
growth at 100 µM [16]: -7%
growth at 10 µM [17]: -7%
growth at 10 µM [18]: -67%
GI50 [19]: 1.43 µM
TGI [19]: 6.95 µM
CC50 [19]: > 100 µM
growth at 100 µM [20]: -72%
growth at 0.1 µM [21]: 90%
growth at 10 µM [22]: 4%
growth at 0.01 µM [23]: 98%
growth at 0.01 µM [24]: 97%
growth at 0.1 µM [25]: 93%
growth at 0.01 µM [26]: 95%
growth at 1 µM [27]: 65%
growth at 0.1 µM [28]: 94%
growth at 0.01 µM [29]: 97%
GI50 [30]: 1.98 µM
LC50 (50% cell kill) [30]: > 100 µM
TGI [30]: 21.6 µM
growth at 1 µM [31]: 69%
growth at 100 µM [32]: -19%

COc1ccc(-c2nn3cc(-c4cccc(N)c4)nc3s2)cc1
growth at 1 µM [1]: 76%
growth at 100 µM [2]: -54%
GI50 [3]: 2.33 µM
growth at 0.01 µM [4]: 106%
growth at 0.01 µM [5]: 101%
growth at 0.1 µM [6]: 109%
growth at 10 µM [7]: 47%
growth at 1 µM [8]: 72%
growth at 0.1 µM [9]: 100%
growth at 10 µM [10]: -17%
growth at 0.01 µM [11]: 96%
growth at 1 µM [12]: 63%
growth at 0.1 µM [13]: 78%
growth at 0.1 µM [14]: 80%
growth at 100 µM [15]: -93%
growth at 100 µM [16]: -18%
growth at 10 µM [17]: 19%
growth at 10 µM [18]: 2%
GI50 [19]: 1.53 µM
TGI [19]: 16.2 µM
CC50 [19]: 71.6 µM
growth at 100 µM [20]: -41%
growth at 0.1 µM [21]: 97%
growth at 10 µM [22]: 26%
growth at 0.01 µM [23]: 100%
growth at 0.01 µM [24]: 95%
growth at 0.1 µM [25]: 84%
growth at 0.01 µM [26]: 86%
growth at 1 µM [27]: 50%
growth at 0.1 µM [28]: 93%
growth at 0.01 µM [29]: 106%
GI50 [30]: 2.2 µM
LC50 (50% cell kill) [30]: > 100 µM
TGI [30]: 20.3 µM
growth at 1 µM [31]: 55%
growth at 100 µM [32]: -61%
